Experimental data as given in PMC7984436 (Clinical Pharmacology in Drug Development, 2020).
Entries after “also recorded” stand apart in the source; their conditions may differ. Read-outs that look alike come from different tables or passages of the source.

Key:
[1] = type: in vivo, human; details: for Tmax: median (minimum through maximum); for Cmax: n = 22, mean ± SD; for t1/2: mean ± SD
[2] = cited from earlier work; for elimination half-life: background statement for the sampling period, no reference given
CYP3A [3] = details: oral contraceptives that are substrates of CYP3A; cited from earlier work
CYP3A [4] = details: cited from earlier work
CYP2B6 = assay: In vivo effect of upadacitinib on CYP2B6; design: species or system human
[5] = Safety monitoring in the phase 1 study; type: in vivo, human; details: healthy subjects
Summary of the method: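 Healthy adults aged 18-55 took part in a single-centre, open-label, two-period, single-sequence study with 24-day on-site confinement. Period 1 gave a single oral 150 mg extended-release CYP2B6 probe substrate dose after at least a 10-hour fast. Period 2 repeated that dose on day 12 of 16 days of oral test compound. Throughout, safety checks covered adverse events, physical exams, vital signs, ECG, haematology, chemistry and urinalysis.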

[6] = cited from earlier work
[7] = cited from earlier work; remark: listed apart in the source
[8] = system: CYP enzymes (CYP1A2, CYP2B6, CYP2C8, CYP2C9, CYP2C19, CYP2D6, and CYP3A4); details: at clinically relevant concentrations, cited from earlier work
CYP2B6 mRNA = details: in vitro, at concentrations higher than clinically relevant; cited from earlier work
[9] = system: CYP1A2, CYP2C9, CYP2C19, or CYP2D6; details: chronic dosing of upadacitinib 30 mg once daily, healthy volunteers; cited from earlier work
JAK1 = details: less potent against JAK2, JAK3, and tyrosine kinase; cited from earlier work
[10] = Study period 2, day 12: upadacitinib 30 mg once daily + bupropion 150 mg
[11] = Period 1, day 1: bupropion 150-mg single dose
[12] = Period 2, day 12: upadacitinib 30 mg once daily + bupropion 150-mg single dose
[13] = Study period 1, day 1: bupropion 150 mg alone
[14] = with upadacitinib relative to bupropion alone
[15] = with upadacitinib 30 mg once daily
[16] = with multiple doses of rifampin (broad CYP inducer)
[17] = with the strong CYP3A inhibitor ketoconazole

For `CC(NC(C)(C)C)C(=O)c1cccc(Cl)c1` (stereo not shown) [Bupropion, bupropion], the Tmax [1, 10] was 5.0 (3.0‐8.0) h, the AUC(0-inf) ([1]; human, plasma, oral, 150 mg) was 859 ng·h/mL and the AUC(0-t) ([1]; human, plasma, oral, 150 mg) was 869 ± 271 ng·h/mL. The Cmax ([1]; human, plasma, oral, 150 mg, Cmax, Study period 1, day 1: bupropion 150 mg alone, plasma) was 83.5 ± 26.2 ng/mL and the elimination half-life [2] was “approximately 20 hours”.
For `C[C@H]1NC(C)(C)CO[C@]1(O)c1cccc(Cl)c1` [Hydroxybupropion, hydroxybupropion], the “Hydroxybupropion-to-bupropion metabolic ratio, AUCinf, central value, reference” value [1, 11] was 16.9, the “Hydroxybupropion-to-bupropion metabolic ratio, AUCt, central value, reference” value [1, 11] was 16.5 and the “Hydroxybupropion-to-bupropion metabolic ratio, Cmax, central value, reference” value [1, 11] was 3.83. For the same compound, the “Hydroxybupropion-to-bupropion metabolic ratio, AUCinf, central value, test” value [1, 12] was 13.2, the “Hydroxybupropion-to-bupropion metabolic ratio, AUCt, central value, test” value [1, 12] was 13.1 and the “Hydroxybupropion-to-bupropion metabolic ratio, Cmax, central value, test” value [1, 12] was 3.45. For the same compound, the t1/2 [1, 13] was 25.1 ± 6.8 h, the Tmax [1, 13] was 10.0 (5.0‐24.0) h and the Cmax ([1]; Study period 1, day 1: bupropion 150 mg alone, plasma) was 336 ± 150 ng/mL. For the same compound, the t1/2 [1, 10] was 23.9 ± 5.6 h, the Tmax [1, 10] was 10.0 (6.0‐24.0) h and the Cmax ([1]; Study period 2, day 12: upadacitinib 30 mg once daily + bupropion 150 mg, plasma) was 264 ± 121 ng/mL. The “AUCt ratio of central values, point estimate” value ([1]; with upadacitinib 30 mg once daily relative to bupropion alone) was 0.726, the “exposures (AUCinf) lower when administered with upadacitinib” value ([1]; with upadacitinib 30 mg once daily versus bupropion alone) was 28% and the “Hydroxybupropion-to-bupropion metabolic ratio, AUCinf, ratio of central values, point estimate” value [1, 14] was 0.780. The “Hydroxybupropion-to-bupropion metabolic ratio, AUCt, ratio of central values, point estimate” value [1, 14] was 0.790, the “Hydroxybupropion-to-bupropion metabolic ratio, Cmax, ratio of central values, point estimate” value [1, 14] was 0.902 and the elimination half-life [2] was “approximately 20 hours”. For the same compound, the “range of variability in hydroxybupropion exposures” value ([2]; inter- and intrasubject variability) was 20% to 50%.
For `C#C[C@]1(O)CC[C@H]2[C@@H]3CCc4cc(O)ccc4[C@H]3CC[C@@]21C` [ethinylestradiol], the “impact of upadacitinib on exposure” value (CYP3A [3]) is given as “no impact”.
For `C#C[C@]1(O)CC[C@H]2[C@@H]3CCC4=CC(=O)CC[C@@H]4[C@H]3CC[C@@]21CC` [levonorgestrel], the “impact of upadacitinib on exposure” value (CYP3A [3]) is given as “no impact”.
In the case of `Cc1ncc2n1-c1ccc(Cl)cc1C(c1ccccc1F)=NC2` [midazolam], the “decrease in exposures of midazolam” value (CYP3A [4]; chronic dosing of upadacitinib 30 mg once daily, healthy volunteers) is given as 26%, the “decrease in midazolam AUC” value (CYP3A [4]; [15]) is given as 26% and the “decrease in midazolam Cmax” value (CYP3A [4]; [15]) is given as 26%.
In the case of `CC[C@@H]1CN(C(=O)NCC(F)(F)F)C[C@@H]1c1cnc2cnc3[nH]ccc3n12` [upadacitinib], the “effect on bupropion exposures (Cmax or AUC)” value (CYP2B6; bupropion on day 12 of 16-day upadacitinib 30 mg once daily regimen) is reported as “no relevant effect”, the “effect on pharmacokinetics of substrates metabolized by CYP2B6” value (CYP2B6; upadacitinib 30 mg once daily, multiple doses) is reported as “no relevant effect; also recorded: lack of relevant effect” and the “discontinuation because of adverse events” value ([5]; n = 22) is reported as “no subject discontinued because of AEs”. The “severity of the majority of treatment-emergent adverse events” value ([5]; n = 22, upadacitinib 30 mg once daily and bupropion 150 mg) was “mild in severity”, the “decrease in upadacitinib AUC” value [6, 16] was roughly 60% and the “decrease in upadacitinib Cmax” value [6, 16] was “approximately 50%”. The “increase in upadacitinib AUC” value [6, 17] was 75%, the “increase in upadacitinib Cmax” value [6, 17] was 70% and the “dose eliminated unchanged in urine” value [7] was “approximately 20%”. For the same compound, the “inhibition or induction of the activity of CYP enzymes” value [8] was “did not inhibit or induce”, the “inhibitor or inducer of drug-metabolizing enzymes, including CYP2B6” value ([8]; in vitro) was “not an inhibitor or inducer” and the “CYP2B6 mRNA expression” value (CYP2B6 mRNA) was “increase in CYP2B6 mRNA expression”. For the same compound, the “effects on CYP1A2, CYP2C9, CYP2C19, or CYP2D6 activity” value [9] was “no relevant effects” and the JAK1 inhibition (JAK1) was “potently inhibits”.
